# Assays:
# [1] = system: ATP-binding cassette sub-family G member 2 (Homo sapiens); test: Inhibition of ABCG2-mediated mitoxantrone efflux in mitoxantrone-selected human PANC1 cells overexpressing ABCG2; conditions: PANC-1
# [2] = Selectivity ratio of EC50 for human H23 cells overexpressing ABCG2 to EC50 for human H460 cells overexpressing ABCG2; assay type: functional
# [3] = molecular target: T1, Broad substrate specificity ATP-binding cassette transporter ABCG2 (Homo sapiens, UniProt Q9UNQ0); test: Inhibition of ABCG2 (unknown origin) transfected in HEK293 cells assessed as inhibition of mitoxantrone efflux at 5 uM after 30 mins in presence of 0.1 uM chromone 1 by flow cytometry; assay type: cell-based
# T1 sequence (Q9UNQ0 whole entry): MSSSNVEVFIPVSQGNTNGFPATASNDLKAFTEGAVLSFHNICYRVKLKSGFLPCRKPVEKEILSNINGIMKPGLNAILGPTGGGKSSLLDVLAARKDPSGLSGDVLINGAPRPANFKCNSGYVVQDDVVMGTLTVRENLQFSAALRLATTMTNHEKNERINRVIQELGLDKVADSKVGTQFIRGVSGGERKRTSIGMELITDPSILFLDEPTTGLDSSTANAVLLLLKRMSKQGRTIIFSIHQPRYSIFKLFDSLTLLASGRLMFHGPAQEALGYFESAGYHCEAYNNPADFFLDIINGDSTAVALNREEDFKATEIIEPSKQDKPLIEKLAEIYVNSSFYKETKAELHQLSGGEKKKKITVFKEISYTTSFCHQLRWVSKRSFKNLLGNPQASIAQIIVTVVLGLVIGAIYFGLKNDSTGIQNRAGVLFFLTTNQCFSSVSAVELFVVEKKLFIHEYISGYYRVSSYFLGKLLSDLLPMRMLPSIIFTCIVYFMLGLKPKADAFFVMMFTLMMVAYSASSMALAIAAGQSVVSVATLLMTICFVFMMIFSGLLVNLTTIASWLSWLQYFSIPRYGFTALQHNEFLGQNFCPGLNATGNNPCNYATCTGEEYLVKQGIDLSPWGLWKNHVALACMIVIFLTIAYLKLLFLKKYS
# [4] = molecular target: T1, Broad substrate specificity ATP-binding cassette transporter ABCG2; test: Inhibition of ABCG2 (unknown origin)-mediated mitoxantrone efflux transfected in HEK293 cells assessed as potentiation of mitoxantrone-induced cytotoxicity at 0.1 uM after 72 hrs by MTT assay; assay type: cell-based; conditions: hek293, 72 h
# Summary of the method: (§1)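 HEK293-ABCG2 and vector-control HEK293-pcDNA3.1 cells were seeded at 1 × 10⁴/well and grown 24 h, then exposed 72 h to mitoxantrone (0–25 nM). ABCG2 cells were also given bis-chalcone at 0.1 or 0.5 μM. MTT was added for 4 h, formazan dissolved in DMSO/ethanol (1:1) and read at 570 nm. IC50 = mitoxantrone concentration giving 50% survival.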
# [5] = molecular target: T1, Broad substrate specificity ATP-binding cassette transporter ABCG2; test: Inhibition of human ABCG2 transfected in Sf9 insect cells assessed as inhibition of basal ATPase activity in absence of substrate drug after 30 mins by colorimetry; conditions: sf9, 0.5 h
# Summary of the method: (§2)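 Cholesterol-loaded membranes from Sf9 cells overexpressing human ABCG2 (0.5 mg/mL; 10 μg/sample) in 50 mM Tris-HCl, 50 mM NaCl, pH 8.0, with or without 0.33 mM orthovanadate, no transport substrate; started with 3.9 mM ATP-Mg, 30 min at 37 °C; stopped with SDS; phosphate released read with molybdate/ascorbic acid at 880 nm; vanadate-sensitive basal activity taken as 100%.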
# PANC-1 = test: Selectivity ratio of EC50 for human PANC1 cells overexpressing ABCG2 to EC50 for human H460 cells overexpressing ABCG2; assay type: functional
# [6] = molecular target: T1, Broad substrate specificity ATP-binding cassette transporter ABCG2; test: Inhibition of ABCG2 (unknown origin) transfected in HEK293 cells assessed as inhibition of mitoxantrone efflux at 5 uM after 30 mins in presence of 0.02 uM Ko143 by flow cytometry; assay type: cell-based
# [7] = molecular target: T1, Broad substrate specificity ATP-binding cassette transporter ABCG2; test: Inhibition of ABCG2 (unknown origin) transfected in HEK293 cells assessed as inhibition of mitoxantrone efflux after 30 mins by flow cytometry relative to control; assay type: cell-based
# HEK293 = test: Cytotoxicity against HEK293 cells overexpressing ABCG2 at 0.1 uM after 72 hrs by MTT assay; assay type: ADME, cell-based; conditions: human, hek293, 72 h
# Summary of the method: as §1
# ABCG2 = molecular target: T2, ABCG2 (Homo sapiens, UniProt Q9UNQ0); test: Inhibition of ABCG2 (unknown origin) transfected in HEK293 cells assessed as inhibition of mitoxantrone efflux at 5 uM after 30 mins by flow cytometry relative to control; assay type: cell-based; conditions: HEK293 cells transfected with ABCG2, probe mitoxantrone
# T2 sequence (Q9UNQ0 whole entry): T1 sequence (Q9UNQ0 whole entry)
# Summary of the method: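 HEK293-ABCG2 cells (1.5 × 10⁵/well, grown 48 h) exposed to 5 μM mitoxantrone for 30 min at 37 °C with compound (increasing concentrations up to 10 μM); washed, trypsinized, FL4 flow cytometry, ≥10 000 events.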
# [8] = molecular target: ATP-dependent translocase ABCB1 (Homo sapiens, UniProt P08183); test: Inhibition of ABCB1 (unknown origin) transfected in mouse NIH/3T3 cells assessed as inhibition of mitoxantrone efflux up to 10 uM after 30 mins by flow cytometry relative to control; assay type: cell-based; conditions: nih/3t3, 0.5 h
# Sequence of ATP-dependent translocase ABCB1 (P08183 whole entry): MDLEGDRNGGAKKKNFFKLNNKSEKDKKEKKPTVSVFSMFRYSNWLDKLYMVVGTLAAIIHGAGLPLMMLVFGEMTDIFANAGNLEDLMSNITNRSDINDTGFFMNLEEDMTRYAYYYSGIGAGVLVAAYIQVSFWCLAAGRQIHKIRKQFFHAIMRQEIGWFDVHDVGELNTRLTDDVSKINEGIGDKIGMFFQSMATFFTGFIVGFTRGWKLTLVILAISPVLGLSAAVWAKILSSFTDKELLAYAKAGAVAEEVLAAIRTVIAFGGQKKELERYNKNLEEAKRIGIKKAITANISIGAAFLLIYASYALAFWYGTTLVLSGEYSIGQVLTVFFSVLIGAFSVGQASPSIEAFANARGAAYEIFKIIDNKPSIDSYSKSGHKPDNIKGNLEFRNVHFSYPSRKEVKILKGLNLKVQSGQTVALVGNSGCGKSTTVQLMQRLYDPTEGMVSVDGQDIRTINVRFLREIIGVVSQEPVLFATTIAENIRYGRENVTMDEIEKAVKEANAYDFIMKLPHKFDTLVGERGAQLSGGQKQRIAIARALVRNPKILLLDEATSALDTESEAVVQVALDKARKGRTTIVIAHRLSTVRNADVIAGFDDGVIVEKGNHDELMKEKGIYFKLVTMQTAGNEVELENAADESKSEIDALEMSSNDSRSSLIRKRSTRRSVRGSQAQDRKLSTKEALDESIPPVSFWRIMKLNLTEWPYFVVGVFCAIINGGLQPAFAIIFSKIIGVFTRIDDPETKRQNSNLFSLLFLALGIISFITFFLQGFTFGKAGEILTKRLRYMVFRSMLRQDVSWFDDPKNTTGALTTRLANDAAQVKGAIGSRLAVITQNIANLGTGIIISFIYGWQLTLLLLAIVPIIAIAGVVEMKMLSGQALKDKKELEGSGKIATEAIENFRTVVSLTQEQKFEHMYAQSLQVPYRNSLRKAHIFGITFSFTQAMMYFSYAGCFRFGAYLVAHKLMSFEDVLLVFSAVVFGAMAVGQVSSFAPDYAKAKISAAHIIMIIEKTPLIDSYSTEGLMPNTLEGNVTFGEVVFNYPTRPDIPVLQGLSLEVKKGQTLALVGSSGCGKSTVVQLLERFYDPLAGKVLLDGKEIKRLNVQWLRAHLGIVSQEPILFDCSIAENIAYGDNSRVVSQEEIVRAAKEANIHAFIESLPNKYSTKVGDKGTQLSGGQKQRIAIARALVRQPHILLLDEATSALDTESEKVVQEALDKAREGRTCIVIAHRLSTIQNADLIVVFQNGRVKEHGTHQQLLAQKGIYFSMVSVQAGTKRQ
# Summary of the method: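 NIH-3T3-ABCB1 cells (1.5 × 10⁵/well, 48 h, kept in 60 ng/mL colchicine) were given 5 μM mitoxantrone for 30 min at 37 °C with bis-chalcone at 1 or 10 μM. Fluorescence was read by FL4 flow cytometry, ≥10 000 events. Inhibition was expressed relative to parental NIH-3T3 cells, whose maximal accumulation was taken as complete inhibition.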
# [9] = molecular target: T1, Broad substrate specificity ATP-binding cassette transporter ABCG2; test: Inhibition of human ABCG2 ATPase activity transfected in Sf9 insect cells using quercetin as substrate after 30 mins by colorimetry relative to control
# Summary of the method: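 Vanadate-sensitive ATPase of cholesterol-loaded human ABCG2 Sf9 membranes (0.5 mg/mL; 10 μg/sample), 50 mM Tris-HCl/50 mM NaCl pH 8.0, with 2 μM quercetin. ATP-Mg 3.9 mM, 30 min, 37 °C. Phosphate measured colorimetrically at 880 nm. Coupled activity = total minus basal, taken as 100%. IC50 is the concentration giving 50% inhibition.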
# [10] = molecular target: Multidrug resistance-associated protein 1 (Homo sapiens, UniProt P33527); test: Inhibition of ABCC1 (unknown origin) transfected in HEK293 cells assessed as inhibition of calcein-AM efflux up to 10 uM after 30 mins by flow cytometry relative to control; assay type: cell-based; conditions: hek293, 0.5 h
# Sequence of Multidrug resistance-associated protein 1 (P33527 whole entry): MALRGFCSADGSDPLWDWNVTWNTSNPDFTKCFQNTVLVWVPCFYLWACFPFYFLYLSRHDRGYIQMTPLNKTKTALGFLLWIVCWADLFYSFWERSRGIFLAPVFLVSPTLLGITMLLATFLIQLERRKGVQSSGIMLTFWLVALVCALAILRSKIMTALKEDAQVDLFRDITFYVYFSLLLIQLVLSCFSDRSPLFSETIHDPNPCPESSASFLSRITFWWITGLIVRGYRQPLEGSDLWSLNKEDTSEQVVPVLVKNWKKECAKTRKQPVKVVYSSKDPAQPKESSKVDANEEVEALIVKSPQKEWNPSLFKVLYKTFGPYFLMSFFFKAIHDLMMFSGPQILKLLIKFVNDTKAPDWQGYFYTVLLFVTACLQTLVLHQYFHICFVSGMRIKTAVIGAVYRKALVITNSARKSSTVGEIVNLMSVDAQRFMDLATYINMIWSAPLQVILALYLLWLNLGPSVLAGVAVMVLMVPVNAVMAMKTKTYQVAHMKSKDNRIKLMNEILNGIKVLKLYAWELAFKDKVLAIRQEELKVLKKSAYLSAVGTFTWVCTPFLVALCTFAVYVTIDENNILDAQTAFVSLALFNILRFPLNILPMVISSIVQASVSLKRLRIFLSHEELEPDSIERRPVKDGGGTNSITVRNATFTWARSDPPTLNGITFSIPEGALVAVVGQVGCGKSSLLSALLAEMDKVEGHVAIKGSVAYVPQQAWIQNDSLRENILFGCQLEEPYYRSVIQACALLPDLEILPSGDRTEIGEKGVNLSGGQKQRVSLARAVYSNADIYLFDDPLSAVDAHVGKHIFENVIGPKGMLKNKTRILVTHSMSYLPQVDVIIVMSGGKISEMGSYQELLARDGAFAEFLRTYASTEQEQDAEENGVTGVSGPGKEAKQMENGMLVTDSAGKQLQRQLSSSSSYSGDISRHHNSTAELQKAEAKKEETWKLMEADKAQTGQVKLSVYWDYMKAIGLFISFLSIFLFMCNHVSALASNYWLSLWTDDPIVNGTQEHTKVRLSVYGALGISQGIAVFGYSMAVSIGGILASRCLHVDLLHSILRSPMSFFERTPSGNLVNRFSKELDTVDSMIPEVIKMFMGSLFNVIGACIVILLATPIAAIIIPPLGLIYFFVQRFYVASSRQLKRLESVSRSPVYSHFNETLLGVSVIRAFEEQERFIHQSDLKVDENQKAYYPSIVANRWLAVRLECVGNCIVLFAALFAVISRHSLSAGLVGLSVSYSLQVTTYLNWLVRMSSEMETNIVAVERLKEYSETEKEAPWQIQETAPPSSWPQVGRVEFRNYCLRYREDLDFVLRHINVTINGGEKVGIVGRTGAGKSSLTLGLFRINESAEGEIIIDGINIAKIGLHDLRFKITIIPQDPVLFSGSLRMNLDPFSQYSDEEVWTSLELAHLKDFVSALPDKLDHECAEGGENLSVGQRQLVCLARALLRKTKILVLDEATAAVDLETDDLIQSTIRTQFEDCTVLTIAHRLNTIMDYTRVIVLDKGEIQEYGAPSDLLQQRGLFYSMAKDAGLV
# Summary of the method: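 HEK293-ABCC1 cells (2 × 10⁵/well, kept in 200 μg/mL hygromycin B) were exposed to 0.2 μM calcein-AM for 30 min at 37 °C with bis-chalcone at 1 or 10 μM. Calcein was read by FL1 flow cytometry, ≥10 000 events. Inhibition was expressed relative to HEK293/pcDNA5 cells, whose maximal accumulation equals complete inhibition.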
# ABCG2 ATPase = molecular target: T3, ABCG2 ATPase (Homo sapiens, UniProt Q9UNQ0); test: Activation of human ABCG2 transfected in Sf9 insect cells assessed as stimulation of basal ATPase activity in absence of substrate drug after 30 mins by colorimetry; conditions: Sf9 insect cells transfected with human ABCG2, read-out: FC
# T3 sequence (Q9UNQ0 whole entry): T1 sequence (Q9UNQ0 whole entry)
# Summary of the method: as §2
compound,measurement,setting,value
COc1cccc(OC)c1/C=C/C(=O)c1ccc(C(=O)/C=C/c2c(OC)cccc2OC)cc1,EC50,[1],0.21 µM
same,Ratio EC50,[2],3
same,EC50,[3],0.015 µM
same,inhibition (INH),[4],Active
same,inhibition (INH),[5],Not Active
same,Ratio EC50,PANC-1,3
same,EC50,[6],0.126 µM
same,EC50,[7],0.2 µM
same,Activity,HEK293,Non-toxic
same,"inhibition at 0.5 h, 5 µM",ABCG2,108%
same,inhibition (INH),[8],Not Active
same,IC50,[9],0.19 µM
same,inhibition (INH),[10],Not Active
same,fold induction at 0.5 h,ABCG2 ATPase,1.6

# From ChEMBL document CHEMBL3232774, “Symmetric bis-chalcones as a new type of breast cancer resistance protein inhibitors with a mechanism different from that of chromones” (J Med Chem, 2014)
